Beta apoptosis: inhibitors of cytokine-induced beta cell apoptosis, primary screen, luminescence. INS-1E cytokine-induced death, ATP luminescence, 48 h; percent of positive-control rescue, neutral wells zero. protection from apoptosis, % (test concentration not listed). actives 0.8% (n = 300,000). AID 435005, 2010;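 active = Every replicate reaches about 75%, or at least half do and their mean reaches it too, limit read from the data; inconclusive = At least half of replicates reach the limit but their mean does not; inactive = Under half of replicates reach the limit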;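 also: higher means more ATP so stronger rescue from cytokine killing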
T cruzi repl: inhibitors of intracellular T. cruzi growth, primary screen, luminescence, NIH3T3 host cells; T. cruzi beta-gal in NIH3T3, 90 h; actives 1.4% (n = 300,000); inhibition, % (no concentration beside the values);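 active = mean inhibition across valid replicates above about 55%, limit read from the data; inconclusive = mean below that limit but half or more replicates reach it; inactive = mean below it, under half of replicates reach it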;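 also: signal also drops with host cell toxicity which is not excluded here; higher percent means less beta-gal luminescence so fewer parasites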
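System: Mouse NIH/3T3 fibroblasts infected with β-gal-expressing T. cruzi Tulahuen C4 | Quantity: NIH/3T3 cells, 5,000 per well | Reagent: 5000 reporter trypomastigotes per well | Dosing: Compound pinned at 50 nL/well, DMSO | Schedule: 3 h host attachment, then at least 90 h co-culture | Detection: GalScreen luminescence, 60 min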
Calb FLC: C. albicans growth inhibition with fluconazole, primary screen, CaCi-2 strain, Alamar Blue fluorescence | C. albicans CaCi-2 (fluconazole-resistant clinical isolate) + fluconazole, 48 h | actives 0.57% (n = 300,000) | growth inhibition, % (no concentration beside the values);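 active = growth inhibition above about 58% in most replicates, limit read from the data, passing the limit was not always enough; inconclusive = exactly half the replicates above a set limit; inactive = most replicates below a set limit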;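 also: all wells also contain fluconazole at 8 µg/ml as a sub-toxic cotreatment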
SKKanGAS inh: S. pyogenes SKKanGAS growth inhibitors in kanamycin, primary screen, streptokinase expression inhibitor project, SKKanGAS strain, BacTiter-Glo luminescence | inhibition, % at 7.5 µM | 6 h | actives 1.3% (n = 300,000) | AID 1662, 2009;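 active = mean replicate score, as percent of positive control median, at least 50; inconclusive = mean below 50 but one replicate at or above 50; inactive = mean and every replicate below 50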;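 also: strain carries kanamycin resistance gene driven by streptokinase promoter and grows in 40 µg/ml kanamycin; loss of luminescence reflects streptokinase promoter inhibition or plain growth inhibition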
Mdm2 MdmX PPI: inhibitors of human Mdm2-MdmX association, primary screen, cell-based, luminescence, split luciferase, SaOS-2, uHTS | SaOS-2 split-luciferase Mdm2/MdmX complementation | inhibition, % at 8 µM | actives 3% (n = 330,000);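 active = inhibition of at least 50% at 8 µM in the primary screen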
Target sequence (O15151 whole entry, looked up): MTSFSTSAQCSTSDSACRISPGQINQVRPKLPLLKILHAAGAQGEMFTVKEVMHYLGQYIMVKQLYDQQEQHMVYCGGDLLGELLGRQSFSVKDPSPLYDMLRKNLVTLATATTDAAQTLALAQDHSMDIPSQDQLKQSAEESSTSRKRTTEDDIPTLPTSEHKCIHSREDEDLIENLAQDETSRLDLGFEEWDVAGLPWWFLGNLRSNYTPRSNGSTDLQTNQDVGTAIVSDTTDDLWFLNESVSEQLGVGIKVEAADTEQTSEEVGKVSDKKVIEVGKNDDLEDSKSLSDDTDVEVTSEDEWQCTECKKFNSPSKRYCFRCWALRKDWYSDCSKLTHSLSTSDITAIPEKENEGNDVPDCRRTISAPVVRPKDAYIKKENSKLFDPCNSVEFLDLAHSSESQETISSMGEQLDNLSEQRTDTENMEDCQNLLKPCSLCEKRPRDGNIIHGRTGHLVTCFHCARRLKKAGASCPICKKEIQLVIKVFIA
Target sequence (Q00987 whole entry, looked up): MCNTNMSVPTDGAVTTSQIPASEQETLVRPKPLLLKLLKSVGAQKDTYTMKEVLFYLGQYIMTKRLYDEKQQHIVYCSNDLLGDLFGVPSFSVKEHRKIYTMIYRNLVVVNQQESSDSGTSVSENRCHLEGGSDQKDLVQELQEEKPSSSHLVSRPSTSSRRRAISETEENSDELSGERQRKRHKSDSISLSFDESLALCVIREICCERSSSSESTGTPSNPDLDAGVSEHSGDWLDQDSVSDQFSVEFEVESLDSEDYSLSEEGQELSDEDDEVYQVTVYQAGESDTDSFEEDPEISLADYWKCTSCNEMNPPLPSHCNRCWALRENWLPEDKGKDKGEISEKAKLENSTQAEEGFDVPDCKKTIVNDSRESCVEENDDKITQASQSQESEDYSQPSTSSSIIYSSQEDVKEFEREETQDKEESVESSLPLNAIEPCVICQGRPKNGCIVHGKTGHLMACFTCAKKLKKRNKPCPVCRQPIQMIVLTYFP
CSC inhib: cancer stem cell viability inhibitors, primary screen, luminescence; cancer stem cell-like cells viability; inhibition, % at 7.5 µM; actives 1.1% (n = 300,000); in the data active = inhibition above about 75%; inconclusive = no clear call, values can overlap the other calls; tested in HMLE shEcad cells
Mdm2-MdmX conf: Mdm2-MdmX complex disruptors, retested hits, confirmation, luminescence, single concentration | shares compounds with Mdm2 MdmX PPI | Mdm2-MdmX binding, luminescent assay | inhibition, % at 8 µM | actives 55% (n = 10,000); in the data active = inhibition above about 40%
Full FLuc ctr: full-length luciferase signal inhibition, confirmation, counter-screen for Mdm2/MdmX interaction inhibitor project, cell-based, single concentration, SaOS-2; actives 77% (n = 6,200); inhibition, % at 8 µM; SaOS-2 full-length luciferase counterscreen, luminescence; AID 504607, 2011; shares compounds with Mdm2 MdmX PPI;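 active = mean inhibition at 8 µM reaching about 37%, which flags the compound as non-specific, limit read from the data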;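 also: p53-null SaOS-2 cells with luciferase driven by a doxycycline-inducible promoter; compound on cells about two nights before reading with doxycycline added after day one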
Hits are given with their value; n = inactive; u = inconclusive; x = no result given. An excerpt weighted towards active compounds, which were near 5.7% of everything screened.

SMILES	Beta apoptosis	T cruzi repl	Calb FLC	SKKanGAS inh	Mdm2 MdmX PPI	CSC inhib	Mdm2-MdmX conf	Full FLuc ctr
COc1ccc(C)cc1S(=O)(=O)N1CCC(C(=O)NC2CCCC2)CC1	x	n	n	n	n	n	x	x
CCOc1ccccc1OCC(=O)NCCc1ccc(S(N)(=O)=O)cc1	n	n	n	n	n	n	x	x
O=c1c2ccccc2nc2n1C(CBr)CN2 (stereo not given)	n	n	n	n	n	x	x	x
COc1ccc(C2CC(c3cccc(Br)c3)=NN2c2ccc(S(N)(=O)=O)cc2)cc1 (stereo not given)	x	x	x	x	57.0	x	n	x
N#CC1=C(N)OC2=C(CCc3ccccc32)C1c1ccccc1 (stereo not given)	n	n	n	n	74	n	52	143
COc1ccccc1C(=O)NNC(=O)CCCN1C(=O)/C(=C/c2cccs2)SC1=S	n	n	n	n	72	n	77	63
CNC(=O)N(C1=NCC(C)(C)S1)c1ccc(F)c(Cl)c1	n	n	n	n	55.3	n	n	82.1
CC(Sc1nc2ccccc2s1)C(=O)c1c(N)n(C)c(=O)n(C)c1=O (stereo not given)	n	n	u	n	n	n	x	x
COc1ccc2c(c1OC)C(=O)N1c3ccccc3C(=O)N(c3ccc(F)cc3)C21 (stereo not given)	n	n	n	n	57	n	44	89
CCOc1ccc(-n2nnnc2SCC(=O)Nc2ccc(NC(C)=O)cc2)cc1	n	n	n	n	57.3	n	n	x
COc1ccc(C(C(=O)NC2CCCC2)N(C(=O)c2snc(-c3ccc(F)cc3)c2N)c2ccc(F)cc2)cc1 (stereo not given)	n	n	n	n	56.5	n	n	x
OCC1CCCC(n2cnc3c(=S)nc[nH]c32)O1 (stereo not given)	n	n	n	n	n	n	x	x
Oc1c(Cl)cc(Cl)cc1Sc1cc(Cl)cc(Cl)c1O	n	n	x	106	100	120	92	n
COc1ccc(-c2nc3c(c(SCC(=O)N4CCOCC4)n2)Cc2c(CO)cnc(C)c2O3)cc1	n	n	n	n	58	n	n	x
Cc1ccc(/C=C2\SC(=S)N(CCC(=O)N3CCCCC3)C2=O)cc1	n	n	n	n	72	x	66	122
CN(CC(=O)Nc1cccc(F)c1)C(=O)c1cc([N+](=O)[O-])ccc1N1CCOCC1	n	n	n	n	n	x	x	x
COc1ccc(NC(C)=O)cc1S(=O)(=O)NC(C)c1ccc(-n2ccnc2)cc1 (stereo not given)	n	x	x	x	n	n	x	x
CC(=O)N1CCc2c(sc(NC(=O)CCS(=O)(=O)c3ccc(C)cc3)c2C#N)C1	n	n	n	n	52	n	41	78
CCOc1cccc(C(=O)Nc2cccc(-c3nnc(-c4ccccc4)o3)c2)c1	x	n	n	n	51	x	n	x
CCOc1nc(N=C(N)N)nc2c(C)cccc12	n	n	n	n	56	n	n	x
C#CCOC(=O)Nc1ccc(OCC(F)(F)F)nc1	n	n	n	n	n	n	x	x
COC(=O)c1ccc(N)c(N=CC2=C(O)CC(C)(C)CC2=O)c1	n	n	n	n	n	n	x	x
Cc1cc(NC2CCCC2)n2ncc(-c3ccccc3)c2n1	n	n	n	n	84	n	82	181
COc1c(OC)c(O)c2c(=O)c(O)c(-c3ccccc3)oc2c1OC	n	n	n	n	81	n	n	x
O=C(Nc1ccc2nc3ccccc3nc2c1)c1ccccc1	n	n	n	n	x	n	x	x
SMILES	Beta apoptosis	T cruzi repl	Calb FLC	SKKanGAS inh	Mdm2 MdmX PPI	CSC inhib	Mdm2-MdmX conf	Full FLuc ctr
CCCn1c2c(c(O)c(C(=O)NC)c1=O)CCCC2	n	n	n	n	n	x	x	x
Cc1ccc(C(=O)OC(C)C(=O)Nc2ccc3c(c2)OCO3)c(O)c1 (stereo not given)	n	x	x	x	n	x	x	x
CCN1C(=O)/C(=C2/Sc3ccc(OC)cc3N2C)SC1=Nc1cccc(O)c1	n	n	n	n	96.9	n	n	x
CN(C)c1ccc(/C=C2/SC(=O)N(CCN=C3NS(=O)(=O)c4ccccc43)C2=O)cc1	n	n	n	n	60	n	n	x
COc1ccc(NC(=O)Cc2c(SC)c3ccccc3n2Cc2ccccc2)cc1	n	n	n	n	69	n	n	90
O=C(CCl)N(c1ccccc1)C1CCS(=O)(=O)C1 (stereo not given)	n	n	n	n	99	n	93	55
CN1CCc2c(sc3nc(SCC(N)=O)n(-c4ccccc4)c(=O)c23)C1	n	n	n	n	n	n	x	x
c1ccc(N2CCN(Cc3cnc(N4CCOCC4)s3)CC2)cc1	n	n	n	n	n	n	x	x
COc1ccc(C2=NOC(C)(c3nnc(-c4ccc(Cl)cc4)o3)C2)cc1 (stereo not given)	n	n	n	n	n	n	x	x
Cc1nnc2c(NCCc3ccccc3)nc3ccccc3n12	n	n	n	n	57	n	n	x
CC(=O)c1c(CC(=O)O)[nH]n(-c2nc3ccccc3s2)c1=O	n	n	n	n	n	n	x	x

Screens deposited in PubChem by several laboratories.
